Converted amounts (≈) assume the structure as drawn. Where only a bound is given, the exact number is not on record here.

Holding throughout (type): functional
Test [1] in a line: Cytotoxicity against human SQC1 cells after 72 hrs by SRB method. As to conditions: SQC1, 72 h, read-out: ED50 (the source's name). The procedure, abridged: (§1)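 Cell lines kept in RPMI 1640 with 10% fetal bovine serum, 37 °C, 5% CO2, 100% humidity. Log-phase cells treated in triplicate with glycolipids over 0.16–20 μg/mL for 72 h at 37 °C, 5% CO2. Cell concentration determined by sulforhodamine B staining; ED50 taken as dose inhibiting 50% of control growth. Ellipticine as positive control.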

Test [2] concerns KB. Description: Cytotoxicity against human KB cells after 72 hrs by SRB method. To be noted: read-out: ED50 (the source's name). The procedure, abridged: as §1
The subject of test [3] is OVCAR. Nature of the test: Cytotoxicity against human OVCAR cells after 72 hrs by SRB method. To be noted: read-out: ED50 (the source's name). In a few lines:
as §1

The test system of test [4] is HCT-15. Nature of the test: Cytotoxicity against human HCT-15 cells after 72 hrs by SRB method. To be noted: HCT-15, 72 h, read-out: ED50 (the source's name). The procedure, abridged: as §1

Regarding `CCCCC[C@H]1CCCCCCCCCC(=O)O[C@@H]2[C@@H](O[C@@H]3O[C@H](C)[C@@H](O)[C@H](O)[C@H]3O)[C@H](C)O[C@@H](O[C@H]3[C@H](O[C@H]4[C@H](O1)O[C@H](C)[C@@H](O)[C@@H]4O)O[C@H](CO)[C@@H](O)[C@@H]3O)[C@@H]2OC(=O)[C@@H](C)CC` [SCAMMONIN II], the EC50 in test [1] is above 15 µg/mL; in test [2], 7 µg/mL (≈ 7.45 µM); in test [3], above 15 µg/mL; in test [4], above 15 µg/mL.
Take `C/C=C(\C)C(=O)O[C@H]1[C@H](O)[C@@H](O)[C@H](O[C@@H]2[C@H]3OC(=O)CCCCCCCCC[C@H](CCCCC)O[C@@H]4O[C@H](C)[C@@H](O)[C@H](O)[C@H]4O[C@@H]4O[C@H](CO)[C@@H](O)[C@H](O)[C@H]4O[C@H](O[C@H]2C)[C@@H]3OC(=O)[C@@H](C)CC)O[C@@H]1C` [SCAMMONIN I]: the EC50 in test [1] is above 15 µg/mL; in test [2], 7 µg/mL (≈ 6.85 µM); in test [3], above 15 µg/mL; in test [4] it was above 15 µg/mL.
Regarding `CCCCC[C@H]1CCCCCCCCCC(=O)O[C@@H]2[C@@H](O[C@@H]3O[C@H](C)[C@@H](O)[C@H](O)[C@H]3O)[C@H](C)O[C@@H](O[C@H]3[C@H](O[C@H]4[C@H](O1)O[C@H](C)[C@@H](O)[C@@H]4O)O[C@H](COC(=O)[C@@H](C)CC)[C@@H](O)[C@@H]3O)[C@@H]2OC(=O)[C@H](C)[C@@H](C)O` [ORIZABIN VI], the EC50 was above 15 µg/mL in test [1], 7 µg/mL (≈ 6.74 µM) in test [2], above 15 µg/mL in test [3] and above 15 µg/mL in test [4].
`CCCCC[C@H]1CCCCCCCCCC(=O)O[C@@H]2[C@@H](O[C@@H]3O[C@H](C)[C@@H](OC(=O)[C@H](C)[C@@H](C)O)[C@H](O)[C@H]3O)[C@H](C)O[C@@H](O[C@H]3[C@H](O[C@H]4[C@H](O1)O[C@H](C)[C@@H](O)[C@@H]4O)O[C@H](CO)[C@@H](O)[C@@H]3O)[C@@H]2OC(=O)[C@@H](C)CC` [ORIZABIN V]: the EC50 in test [1] was above 15 µg/mL; in test [2] it was 7 µg/mL (≈ 6.74 µM); in test [3] it was above 15 µg/mL; in test [4], above 15 µg/mL.
Consider `CCCCC[C@H]1CCCCCCCCCC(=O)O[C@@H]2[C@@H](O[C@@H]3O[C@H](C)[C@@H](O)[C@H](O)[C@H]3O)[C@H](C)O[C@@H](O[C@H]3[C@H](O[C@H]4[C@H](O1)O[C@H](C)[C@@H](O)[C@@H]4O)O[C@H](COC(=O)[C@H](C)[C@@H](C)O)[C@@H](O)[C@@H]3O)[C@@H]2OC(=O)[C@@H](C)CC` [ORIZABIN VII], for which the EC50 in test [1] was above 15 µg/mL; in test [2] it was 7 µg/mL (≈ 6.74 µM); in test [3] it was above 15 µg/mL; in test [4], above 15 µg/mL.
With `Cc1c2ccncc2c(C)c2c1[nH]c1ccccc12` [ELLIPTECINE], the EC50 in test [1] turned out to be 0.41 µg/mL (≈ 1.66 µM); in test [2], 0.33 µg/mL (≈ 1.34 µM); in test [3] it was 0.58 µg/mL (≈ 2.35 µM); in test [4], 0.24 µg/mL (≈ 0.974 µM).
Taken in the same sequence, the figures for `CCCCC[C@H]1CCCCCCCCCC(=O)O[C@H]2[C@H](O)[C@@H](COC(=O)[C@H](C)[C@@H](C)O)O[C@@H](O[C@H]3[C@H](O1)O[C@H](C)[C@@H](O)[C@@H]3O)[C@@H]2O[C@@H]1O[C@@H](C)[C@H](O[C@@H]2O[C@H](C)[C@@H](O)[C@H](O)[C@H]2O)[C@@H](O)[C@H]1OC(=O)[C@@H](C)CC` [ORIZABIN VIII] were above 15 µg/mL, 7 µg/mL (≈ 6.74 µM), above 15 µg/mL and above 15 µg/mL.

(Values after ChEMBL document CHEMBL1144082, “Orizabins V-VIII, tetrasaccharide glycolipids from the Mexican scammony root (Ipomoea orizabensis)” (1999).)
